Reference: ChEMBL document CHEMBL4699498 (J Med Chem, 2020)

These compounds were tested on CAPAN-1 (assay: Antiproliferative activity against human CAPAN-1 cells assessed as cell growth inhibition incubated for 13 days by CCK-8 assay). Settings: CAPAN-1, 312 h.
Format: functional, cell-based
How it was run: (§1)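 Cells were sub-cultured at least twice and seeded for 24 h before dosing. Compounds came from 10 mM DMSO stocks, given as 10 points of 3-fold serial dilution starting at 10-20 μM. Incubation was about 7 days (Capan-1 13 days) at 37 °C, 5% CO2. Read-out was CCK-8 absorbance at 450 nm, as % growth versus DMSO wells (duplicate wells). IC50 was fitted by nonlinear regression; three independent experiments.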

Compound | IC50 [nM]
O=C(CCCCCNC(=O)CNc1cccc2c1C(=O)N(C1CCC(=O)NC1=O)C2=O)NCCCCCC(=O)N1CCN(C(=O)c2cc(Cc3n[nH]c(=O)c4ccccc34)ccc2F)CC1 (stereo not drawn) | 2200
O=C(CCCCC(=O)N1CCN(C(=O)c2cc(Cc3n[nH]c(=O)c4ccccc34)ccc2F)CC1)NCCNc1cccc2c1C(=O)N(C1CCC(=O)NC1=O)C2=O (stereo not drawn) | > 10000
O=C(CCCCCCCCCCC(=O)N1CCN(C(=O)c2cc(Cc3n[nH]c(=O)c4ccccc34)ccc2F)CC1)NCCOCCNc1cccc2c1C(=O)N(C1CCC(=O)NC1=O)C2=O (stereo not drawn) | 120
O=C(COc1cccc2c1C(=O)N(C1CCC(=O)NC1=O)C2=O)NCCCCCC(=O)N1CCN(C(=O)c2cc(Cc3n[nH]c(=O)c4ccccc34)ccc2F)CC1 (stereo not drawn) | > 10000
O=C(CCCCCCCCCCC(=O)N1CCN(C(=O)c2cc(Cc3n[nH]c(=O)c4ccccc34)ccc2F)CC1)NCCCCCCNc1cccc2c1C(=O)N(C1CCC(=O)NC1=O)C2=O (stereo not drawn) | 110
O=C(CCCCCCCCCCC(=O)N1CCN(C(=O)c2cc(Cc3n[nH]c(=O)c4ccccc34)ccc2F)CC1)NCCOCCOCCNc1cccc2c1C(=O)N(C1CCC(=O)NC1=O)C2=O (stereo not drawn) | 134
O=C(CCCNC(=O)COc1cccc2c1C(=O)N(C1CCC(=O)NC1=O)C2=O)NCCCCCC(=O)N1CCN(C(=O)c2cc(Cc3n[nH]c(=O)c4ccccc34)ccc2F)CC1 (stereo not drawn) | 3100
O=C(CCCCCCCCCC(=O)N1CCN(C(=O)c2cc(Cc3n[nH]c(=O)c4ccccc34)ccc2F)CC1)NCCNc1cccc2c1C(=O)N(C1CCC(=O)NC1=O)C2=O (stereo not drawn) | 264
O=C(CCCCCCCCCCCCC(=O)N1CCN(C(=O)c2cc(Cc3n[nH]c(=O)c4ccccc34)ccc2F)CC1)NCCNc1cccc2c1C(=O)N(C1CCC(=O)NC1=O)C2=O (stereo not drawn) | 118
O=C(CCCCCCCCCCCC(=O)N1CCN(C(=O)c2cc(Cc3n[nH]c(=O)c4ccccc34)ccc2F)CC1)NCCNc1cccc2c1C(=O)N(C1CCC(=O)NC1=O)C2=O (stereo not drawn) | 87
O=C(CCCCCCCCCCC(=O)N1CCN(C(=O)c2cc(Cc3n[nH]c(=O)c4ccccc34)ccc2F)CC1)NCCNc1cccc2c1CN(C1CCC(=O)NC1=O)C2=O (stereo not drawn) | 194
O=C(CCCCCCCCCCC(=O)N1CCN(C(=O)c2cc(Cc3n[nH]c(=O)c4ccccc34)ccc2F)CC1)NCCCOCCOCCOCCCNc1cccc2c1C(=O)N(C1CCC(=O)NC1=O)C2=O (stereo not drawn) | 154
O=C(CCCCCCCCCCC(=O)N1CCN(C(=O)c2cc(Cc3n[nH]c(=O)c4ccccc34)ccc2F)CC1)NCCNc1ccc2c(c1)C(=O)N(C1CCC(=O)NC1=O)C2=O (stereo not drawn) | 159
O=C(CCCNC(=O)CNc1cccc2c1C(=O)N(C1CCC(=O)NC1=O)C2=O)NCCCCCC(=O)N1CCN(C(=O)c2cc(Cc3n[nH]c(=O)c4ccccc34)ccc2F)CC1 (stereo not drawn) | 7100

What follows are compounds tested on MDA-MB-436 (assay: Antiproliferative activity against human MDA-MB-436 cells assessed as cell growth inhibition incubated for 7 days by CCK-8 assay). Settings: MDA-MB-436, 168 h.
Format: functional, cell-based
How it was run: as §1

IC50 [nM] | Compound
1700 | O=C(CCCCCNC(=O)CNc1cccc2c1C(=O)N(C1CCC(=O)NC1=O)C2=O)NCCCCCC(=O)N1CCN(C(=O)c2cc(Cc3n[nH]c(=O)c4ccccc34)ccc2F)CC1 (stereo not drawn)
> 10000 | O=C(CCCCC(=O)N1CCN(C(=O)c2cc(Cc3n[nH]c(=O)c4ccccc34)ccc2F)CC1)NCCNc1cccc2c1C(=O)N(C1CCC(=O)NC1=O)C2=O (stereo not drawn)
47 | O=C(CCCCCCCCCCC(=O)N1CCN(C(=O)c2cc(Cc3n[nH]c(=O)c4ccccc34)ccc2F)CC1)NCCOCCNc1cccc2c1C(=O)N(C1CCC(=O)NC1=O)C2=O (stereo not drawn)
9400 | O=C(COc1cccc2c1C(=O)N(C1CCC(=O)NC1=O)C2=O)NCCCCCC(=O)N1CCN(C(=O)c2cc(Cc3n[nH]c(=O)c4ccccc34)ccc2F)CC1 (stereo not drawn)
42 | O=C(CCCCCCCCCCC(=O)N1CCN(C(=O)c2cc(Cc3n[nH]c(=O)c4ccccc34)ccc2F)CC1)NCCCCCCNc1cccc2c1C(=O)N(C1CCC(=O)NC1=O)C2=O (stereo not drawn)
64 | O=C(CCCCCCCCCCC(=O)N1CCN(C(=O)c2cc(Cc3n[nH]c(=O)c4ccccc34)ccc2F)CC1)NCCOCCOCCNc1cccc2c1C(=O)N(C1CCC(=O)NC1=O)C2=O (stereo not drawn)
1200 | O=C(CCCNC(=O)COc1cccc2c1C(=O)N(C1CCC(=O)NC1=O)C2=O)NCCCCCC(=O)N1CCN(C(=O)c2cc(Cc3n[nH]c(=O)c4ccccc34)ccc2F)CC1 (stereo not drawn)
29 | O=C(CCCCCCCCCC(=O)N1CCN(C(=O)c2cc(Cc3n[nH]c(=O)c4ccccc34)ccc2F)CC1)NCCNc1cccc2c1C(=O)N(C1CCC(=O)NC1=O)C2=O (stereo not drawn)
25 | O=C(CCCCCCCCCCCCC(=O)N1CCN(C(=O)c2cc(Cc3n[nH]c(=O)c4ccccc34)ccc2F)CC1)NCCNc1cccc2c1C(=O)N(C1CCC(=O)NC1=O)C2=O (stereo not drawn)
21 | O=C(CCCCCCCCCCCC(=O)N1CCN(C(=O)c2cc(Cc3n[nH]c(=O)c4ccccc34)ccc2F)CC1)NCCNc1cccc2c1C(=O)N(C1CCC(=O)NC1=O)C2=O (stereo not drawn)
92 | O=C(CCCCCCCCCCC(=O)N1CCN(C(=O)c2cc(Cc3n[nH]c(=O)c4ccccc34)ccc2F)CC1)NCCNc1cccc2c1CN(C1CCC(=O)NC1=O)C2=O (stereo not drawn)
65 | O=C(CCCCCCCCCCC(=O)N1CCN(C(=O)c2cc(Cc3n[nH]c(=O)c4ccccc34)ccc2F)CC1)NCCCOCCOCCOCCCNc1cccc2c1C(=O)N(C1CCC(=O)NC1=O)C2=O (stereo not drawn)
35 | O=C(CCCCCCCCCCC(=O)N1CCN(C(=O)c2cc(Cc3n[nH]c(=O)c4ccccc34)ccc2F)CC1)NCCNc1ccc2c(c1)C(=O)N(C1CCC(=O)NC1=O)C2=O (stereo not drawn)
2200 | O=C(CCCNC(=O)CNc1cccc2c1C(=O)N(C1CCC(=O)NC1=O)C2=O)NCCCCCC(=O)N1CCN(C(=O)c2cc(Cc3n[nH]c(=O)c4ccccc34)ccc2F)CC1 (stereo not drawn)
